According to ChEMBL document CHEMBL1140709, “Design, synthesis, and biological evaluation of (E)-styrylbenzylsulfones as novel anticancer agents” (J Med Chem, 2008):

Experiments:
Type in all cases: functional, cell-based
BT-20 = assay: Antitumor activity against human BT20 cells by trypan blue exclusion assay
Outline: (§1)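 Tumour cells were grown in DMEM or RPMI with 10% fetal bovine serum and 1 unit/mL penicillin-streptomycin. They were seeded in six-well dishes at 1.0 × 10⁵ cells/mL/well, and compound was added 24 h later over a range of concentrations. After 96 h of exposure, viable cells in duplicate wells were counted by trypan blue exclusion.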

DLD-1 = assay: Antitumor activity against human DLD1 cells by trypan blue exclusion assay; outline: as §1
DU-145 = assay: Antitumor activity against AR-negative human DU145 cells by trypan blue exclusion assay; outline: as §1
[1] = Antitumor activity against human H157 cells by trypan blue exclusion assay; details: NCI-H157; outline: as §1

SMILES: COc1ccc(CS(=O)(=O)/C=C/c2c(OC)cc(F)cc2OC)cc1
- IC50 (BT-20): 0.75 µM
- IC50 (DLD-1): 0.75 µM
- IC50 (DU-145): 0.5 µM
- IC50 [1]: 0.5 µM

SMILES: COc1ccc(CS(=O)(=O)/C=C/c2c(OC)cc(O)cc2OC)cc1
- IC50 (BT-20): > 20 µM
- IC50 (DLD-1): > 20 µM
- IC50 (DU-145): > 20 µM
- IC50 [1]: > 20 µM

SMILES: COc1ccc(CS(=O)(=O)/C=C/c2ccc(Cl)cc2)cc1
- IC50 (BT-20): 2 µM
- IC50 (DLD-1): 3 µM
- IC50 (DU-145): 2.5 µM
- IC50 [1]: 3.5 µM

SMILES: COc1cc(OC)c(/C=C/S(=O)(=O)Cc2ccc(C#N)cc2)c(OC)c1
- IC50 (BT-20): 12.5 µM
- IC50 (DLD-1): 20 µM
- IC50 (DU-145): 7.5 µM
- IC50 [1]: 15 µM

SMILES: COc1cc(OC)c(/C=C/S(=O)(=O)Cc2cc(OC)c(OC)c(OC)c2)c(OC)c1
- IC50 (BT-20): > 20 µM
- IC50 (DLD-1): > 20 µM
- IC50 (DU-145): > 20 µM
- IC50 [1]: > 20 µM

SMILES: COc1ccc(CS(=O)(=O)/C=C/c2c(OC)cccc2OC)cc1
- IC50 (BT-20): 0.4 µM
- IC50 (DLD-1): 0.7 µM
- IC50 (DU-145): 0.25 µM
- IC50 [1]: 0.7 µM

SMILES: COc1ccc(CS(=O)(=O)/C=C/c2cc(C)cc(C)c2)cc1
- IC50 (BT-20): > 20 µM
- IC50 (DLD-1): > 20 µM
- IC50 (DU-145): > 20 µM
- IC50 [1]: > 20 µM

SMILES: COc1ccc(CS(=O)(=O)/C=C/c2ccc([N+](=O)[O-])cc2)cc1
- IC50 (BT-20): 5 µM
- IC50 (DLD-1): 5 µM
- IC50 (DU-145): 7.5 µM
- IC50 [1]: 7.5 µM
